# Results from ChEMBL document CHEMBL4145507, “Design, synthesis and biological evaluation of novel indole-benzimidazole hybrids targeting estrogen receptor alpha (ER-α)” (Eur J Med Chem, 2018).
# Activity calls are given as the source filed them. The calls are words filed in the database; no cut-off is given here.
# What was measured:
# T47D [1] = experiment: Antiproliferative activity against human T47D cells after 48 hrs by MTT assay
# PBMC = experiment: Cytotoxicity against human PBMC at 100 uM after 48 hrs by MTT assay; type: cell-based
# Method in brief: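 PBMCs isolated from fresh blood of a healthy donor, held in RPMI-1640 with 10% FBS and antibiotic at 37 °C, 5% CO2. About 10^4 cells seeded per well, then MTT read-out as for the T47D assay (0.5 mg/ml MTT, 4 h, acidified DMSO, 570/620 nm).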
# Estrogen receptor = target: T1, Estrogen receptor (Homo sapiens, UniProt P03372); experiment: Displacement of fluoromone TM from recombinant human ERalpha after 2 hrs by fluorescence polarization analysis
# T1 sequence (P03372 whole entry): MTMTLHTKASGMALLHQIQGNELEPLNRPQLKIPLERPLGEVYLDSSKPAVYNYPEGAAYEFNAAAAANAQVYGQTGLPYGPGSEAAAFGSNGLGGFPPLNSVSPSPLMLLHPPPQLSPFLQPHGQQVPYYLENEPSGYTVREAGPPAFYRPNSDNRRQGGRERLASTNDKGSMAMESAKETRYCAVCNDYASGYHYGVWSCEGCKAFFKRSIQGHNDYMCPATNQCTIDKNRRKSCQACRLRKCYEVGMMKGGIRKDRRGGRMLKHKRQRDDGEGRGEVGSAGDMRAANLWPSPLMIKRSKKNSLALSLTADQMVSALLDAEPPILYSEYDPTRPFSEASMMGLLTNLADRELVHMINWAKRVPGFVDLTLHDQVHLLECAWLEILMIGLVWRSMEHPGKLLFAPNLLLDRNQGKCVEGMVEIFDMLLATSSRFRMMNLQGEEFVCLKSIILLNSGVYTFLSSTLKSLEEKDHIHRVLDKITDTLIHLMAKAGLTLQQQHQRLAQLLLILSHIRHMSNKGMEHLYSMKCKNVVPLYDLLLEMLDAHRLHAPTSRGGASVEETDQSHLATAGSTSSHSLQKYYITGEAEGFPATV
# Method in brief: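 Fluorescence polarization kit: serially DMSO-diluted compound mixed with recombinant human ERα/Fluormone ES2 complex, at least 2 h at room temperature in the dark. Controls were oestradiol for minimum polarization and free tracer. Percent inhibition normalized; IC50 from non-linear regression as the concentration displacing half of the bound ligand.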
# T47D [2] = experiment: Downregulation of ERalpha mRNA levels in human T47D cells at 15 uM after 48 hrs by semi-quantitative RT-PCR analysis; type: functional, cell-based
# Method in brief: (§1)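 T47D cells exposed 48 h; total RNA extracted with TRIzol, checked by NanoDrop and denaturing agarose gel, then reverse transcribed. ERα transcript amplified, run on agarose gel and quantified by densitometry, normalized to GAPDH; representative of three experiments.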
# T47D [3] = experiment: Downregulation of ERalpha protein levels in human T47D cells at 15 uM after 48 hrs by Western blot analysis; type: functional
# Method in brief: (§2)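 T47D cells exposed 48 h, lysed in modified RIPA (50 mM Tris-HCl pH 7.4, 150 mM NaCl, 1 mM EDTA, 1% NP-40, protease inhibitors), protein by Bradford. 50 µg protein run on 10% SDS-PAGE, transferred to nitrocellulose, blocked with 5% milk, probed overnight at 4 °C with rabbit anti-ERα (HC-20), HRP secondary, ECL detection. Normalized to β-actin; three experiments.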
# [4] = Drug uptake in human T47D cell nucleus at 15 uM after 24 hrs by confocal laser scanning microscopic method; type: ADME, subcellular
# [5] = Drug uptake in human T47D cell plasma membrane at 15 uM after 24 hrs by confocal laser scanning microscopic method; type: ADME, cell membranes
# [6] = Drug uptake in human T47D cell cytosol at 15 uM after 24 hrs by confocal laser scanning microscopic method; type: ADME, subcellular
# [7] = Drug uptake in human T47D cell cytosol at 5 uM after 24 hrs by confocal laser scanning microscopic method; type: ADME, subcellular
# [8] = Drug uptake in human T47D cell nucleus at 5 uM after 24 hrs by confocal laser scanning microscopic method; type: ADME, subcellular
# [9] = Drug uptake in human T47D cell plasma membrane at 5 uM after 24 hrs by confocal laser scanning microscopic method; type: ADME, cell membranes
# T47D [10] = experiment: Downregulation of ERalpha mRNA levels in human T47D cells at 5 uM after 48 hrs by semi-quantitative RT-PCR analysis; type: functional, cell-based; method in brief: as §1
# T47D [11] = experiment: Downregulation of ERalpha protein levels in human T47D cells at 5 uM after 48 hrs by Western blot analysis; type: functional; method in brief: as §2
Structure (SMILES),IC50 (T47D [1]) [µM],IC50 (Estrogen receptor) [µM],Activity (PBMC),other results
c1ccc2[nH]c(C3=Nc4cccc5cccc(c45)N3)cc2c1,20.5,0.202,Non-Toxic,–
Clc1cc2nc(-c3cc4ccccc4[nH]3)[nH]c2cc1Cl,21.2,–,Non-Toxic,–
Cc1cccc2[nH]c(-c3cc4ccccc4[nH]3)nc12,8.9,0.192,Non-Toxic,–
c1ccc(Cn2c(-c3nc4cccnc4[nH]3)cc3ccccc32)cc1,–,–,Non-Toxic,–
c1ccc2[nH]c(-c3nc4cccnc4[nH]3)cc2c1,–,–,Non-Toxic,–
O=C(c1ccccc1)c1ccc2[nH]c(-c3cc4ccccc4[nH]3)nc2c1,–,0.0469,Non-Toxic,–
c1ccc2[nH]c(-c3nc4ccccc4[nH]3)cc2c1,6.2,–,Non-Toxic,–
Brc1ccc2[nH]c(-c3cc4ccccc4[nH]3)nc2c1,4.99,0.0804,Non-Toxic,Drug uptake [7]: Active; Drug uptake [8]: Not Active; Drug uptake [9]: Active; Activity (T47D [10]): Active; Activity (T47D [11]): 27.5%
O=C(c1ccccc1)c1ccc2[nH]c(-c3cc4ccccc4n3Cc3ccccc3)nc2c1,–,–,Non-Toxic,–
Cc1c(-c2ccc(O)cc2)n(Cc2ccc(OCCN3CCCCCC3)cc2)c2ccc(O)cc12,–,–,–,Activity (T47D [2]): Active
BrC1=CN2NC(c3cc4ccccc4[nH]3)=NC2N=C1 (configuration not stated),24.4,–,Non-Toxic,–
c1ccc2cc3[nH]c(-c4cc5ccccc5[nH]4)nc3cc2c1,23.4,–,Non-Toxic,–
Brc1cnc2[nH]c(-c3cc4ccccc4[nH]3)nc2c1,21,–,Non-Toxic,–

# Second part, led by results:
IC50 (T47D [1]) [µM],IC50 (Estrogen receptor) [µM],Structure (SMILES),Activity (PBMC),other results
–,0.3,Brc1cnc2[nH]c(-c3cc4ccccc4n3Cc3ccccc3)nc2c1,Non-Toxic,–
–,0.539,BrC1=CN2NC(c3cc4ccccc4n3Cc3ccccc3)=NC2N=C1 (configuration not stated),Non-Toxic,–
15.5,0.0736,Brc1ccc2[nH]c(-c3cc4ccccc4n3Cc3ccccc3)nc2c1,Non-Toxic,Activity (T47D [2]): Active; Activity (T47D [3]): 57.42%; Drug uptake [4]: Not Active; Drug uptake [5]: Active; Drug uptake [6]: Active
24.8,–,Cc1cc(C)c2nc(-c3cc4ccccc4[nH]3)[nH]c2c1,Non-Toxic,–
13.4,–,c1ccc(Cn2c(-c3nc4cc5ccccc5cc4[nH]3)cc3ccccc32)cc1,Non-Toxic,–
–,0.387,Cc1cccc2[nH]c(-c3cc4ccccc4n3Cc3ccccc3)nc12,Non-Toxic,–
22.5,0.0767,Clc1cc2nc(-c3cc4ccccc4n3Cc3ccccc3)[nH]c2cc1Cl,Non-Toxic,–
21.4,0.259,c1ccc(Cn2c(-c3nc4ccccc4[nH]3)cc3ccccc32)cc1,Non-Toxic,–
21.8,0.0331,Cc1cc(C)c2nc(-c3cc4ccccc4n3Cc3ccccc3)[nH]c2c1,Non-Toxic,–
